Measurements of several laboratories.
Compare with care: the assays were run in different laboratories.
Target: Discoidin domain-containing receptor 2 (DDR2, Homo sapiens, UniProt Q16832)
One construct used (Q16832 22-855): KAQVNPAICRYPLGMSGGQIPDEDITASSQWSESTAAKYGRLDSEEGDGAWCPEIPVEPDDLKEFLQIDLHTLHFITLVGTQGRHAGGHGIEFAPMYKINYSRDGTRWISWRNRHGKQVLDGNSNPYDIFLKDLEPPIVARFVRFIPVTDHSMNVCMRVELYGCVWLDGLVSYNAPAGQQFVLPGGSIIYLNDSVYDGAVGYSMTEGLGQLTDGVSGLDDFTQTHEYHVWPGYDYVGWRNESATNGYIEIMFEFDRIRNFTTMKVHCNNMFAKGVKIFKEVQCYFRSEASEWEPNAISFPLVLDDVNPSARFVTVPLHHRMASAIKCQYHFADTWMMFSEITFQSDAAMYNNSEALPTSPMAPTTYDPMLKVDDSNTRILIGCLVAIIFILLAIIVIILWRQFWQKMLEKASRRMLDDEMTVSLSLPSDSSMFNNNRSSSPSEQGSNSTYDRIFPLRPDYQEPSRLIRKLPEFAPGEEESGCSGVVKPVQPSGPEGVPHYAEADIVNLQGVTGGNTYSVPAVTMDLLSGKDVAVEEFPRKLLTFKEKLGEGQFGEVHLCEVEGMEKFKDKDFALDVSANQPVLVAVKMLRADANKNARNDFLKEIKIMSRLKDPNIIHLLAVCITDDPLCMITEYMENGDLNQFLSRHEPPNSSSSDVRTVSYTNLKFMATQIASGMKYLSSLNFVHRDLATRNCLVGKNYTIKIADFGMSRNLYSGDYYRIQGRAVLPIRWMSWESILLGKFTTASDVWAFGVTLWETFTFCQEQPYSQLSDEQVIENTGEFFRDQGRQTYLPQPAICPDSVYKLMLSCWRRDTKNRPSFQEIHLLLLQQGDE

Compound | test | conditions | measurement | result
COc1ncccc1-c1cnn2ccc(N3CCN(C(=O)OC(C)C)CC3)nc12 | binding, competition with immobilised ligand | 1 µM | remaining binding | 36%
N#CC1(c2ccccn2)CCN(Cc2cc(C(=O)O)c(=O)n3ccccc23)CC1 | cell-free assay, competition with immobilised ligand | 1 µM | remaining binding | 100%
C#Cc1n[nH]c2c(-c3cn([C@@H](C)c4ccccn4)c(=O)[nH]c3=O)cc(F)cc12 | enzyme activity, inhibitor | 0.1 µM | inhibition | 0.9%
Cn1cc(-c2cc(F)cc(N3CCn4c(cc5c4CCCC5)C3=O)c2CO)cc(Nc2ccc(N3CCN(C4COC4)CC3)cn2)c1=O | enzyme activity, inhibitor | 0.1 µM | inhibition | -7%
CC(C)(C)c1cc(C=C(C#N)C#N)cc(Br)c1O | enzyme activity, inhibitor | 0.5 µM | remaining activity | 105%
Cc1nn(C)cc1-c1nc2c(N3CCN(Cc4ccc(Cl)cc4)CC3)c(Cl)cnc2[nH]1 | binding, competition with immobilised ligand | 1 µM | remaining binding | 96%
Cn1cncc1[C@@](O)(COc1ccc(C#N)cc1-c1ccc(OC(F)(F)F)cc1)c1ccc(C#N)cc1 | cell-free assay, competition with immobilised ligand | 1 µM | remaining binding | 95%
Cn1cc(-c2cccc(N3CCc4c(sc5c4CC(C)(C)C5)C3=O)c2CO)cc(Nc2ccncn2)c1=O | enzyme activity, inhibitor | 1 µM | inhibition | 1%
O=c1[nH]c2ccccc2n1C1CCN(Cc2ccc(-c3[nH]c4cc5ncnc5cc4nc3-c3ccccc3)cc2)CC1 | cell-free assay | 0.5 µM | remaining signal | 99.2%
C#Cc1n[nH]c2c(-c3cn([C@@H](C)c4ccccc4)c(=O)[nH]c3=O)cc(F)cc12 | enzyme activity, inhibitor | 0.1 µM | inhibition | -1.1%
Nc1ncc(-c2nc(N3CCOCC3)nc(N3CCOCC3)n2)c(C(F)F)n1 | cell-free assay, competition with immobilised ligand | 10 µM | remaining binding | 57%
COc1cc(Nc2ncc(F)c(Nc3ccc4c(n3)NC(=O)C(C)(C)O4)n2)cc(OC)c1OC | binding, competition with immobilised ligand | 10 µM | inhibition | 86%
